In ChEMBL document CHEMBL1221394, “Anti-AIDS agents 79. Design, synthesis, molecular modeling and structure-activity relationships of novel dicamphanoyl-2',2'-dimethyldihydropyranochromone (DCP) analogs as potent anti-HIV agents” (Bioorg Med Chem, 2010):
Values after ≈ are worked out from the molar mass of the structure shown.

Columns and labels:
[1] = system: Human immunodeficiency virus 1; test: Antiviral activity against HIV1 3B infected in human H9 cells; assay type: functional, organism-based; conditions: Human immunodeficiency virus 1, 3B
[2] = Therapeutic index, ratio of CC50 for human H9 cells to EC50 for HIV1 3B; assay type: cell-based; conditions: read-out: TI
[3] = Therapeutic index, ratio of IC50 for human TZM-b1 cells to EC50 for HIV1 NL4-3; assay type: cell-based; conditions: read-out: TI
Outline: (§1)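 Cytotoxicity was measured with the CytoTox-Glo kit following the manufacturer's instructions. Antiviral EC50 came from the single-round TZM-bl luciferase assay: 200 TCID50 virus, eight 4-fold sample dilutions, 48 h, and 50% RLU reduction versus virus control after background subtraction.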

[4] = Cytotoxicity against human TZM-b1 cells; assay type: cell-based
Outline: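 Cytotoxicity in TZM-bl cells read with the CytoTox-Glo luminescent assay, run according to the kit instructions.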

[5] = system: Human immunodeficiency virus 1; test: Antiviral activity against wild type HIV1 NL4-3 in human TZM-b1 cells after 48 hrs by luciferase reporter gene assay; assay type: functional, organism-based; conditions: Human immunodeficiency virus 1, NL4-3, TZM-b1, 48 h
Outline: (§2)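 Single-round infection of TZM-bl cells with 200 TCID50 virus mixed with test sample at eight 4-fold serial dilutions. Incubated 48 h, then luciferase reagent was added and luminescence read. IC50 is the concentration giving 50% reduction in RLU versus virus-control wells, after subtracting background RLU.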

[6] = system: Human immunodeficiency virus 1; test: Antiviral activity against HIV1 RTMDR1 in human TZM-b1 cells after 48 hrs by luciferase reporter gene assay; assay type: functional, organism-based; conditions: Human immunodeficiency virus 1, RTMDR1, TZM-b1, 48 h; outline: as §2
[7] = Therapeutic index, ratio of IC50 for human TZM-b1 cells to EC50 for HIV1 RTMDR1; assay type: cell-based; conditions: read-out: TI; outline: as §1
[8] = system: Human immunodeficiency virus 1; test: Antiviral activity against HIV1 infected in human H9 cells; assay type: functional, organism-based; conditions: Human immunodeficiency virus 1, H9
[9] = Therapeutic index, ratio of CC50 for human H9 cells to EC50 for HIV1; assay type: cell-based; conditions: read-out: TI
[10] = system: Human immunodeficiency virus 1; test: Antiviral activity against HIV1 RTMDR1 in human MT4 cells; assay type: functional, organism-based; conditions: Human immunodeficiency virus 1, RTMDR1, MT4
[11] = Therapeutic index, ratio of CC50 for human H9 cells to EC50 for HIV1 RTMDR1; assay type: cell-based; conditions: read-out: TI
[12] = Solubility of the compound in water after 1 hr; assay type: physicochemical; conditions: for solubility: HPLC grade water, 1 h
Outline: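 Excess solid compound was added to HPLC-grade water and sonicated in an ultrasonic bath at room temperature for 1 h. Undissolved solid was removed with a PTFE syringe filter. Dissolved concentration was quantified by HPLC on a C18 column (2.1 mm × 100 mm) at a flow rate of 200 μL/min.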

Row | Compound | EC50 [1] | selectivity ratio [2] | selectivity ratio [3] | IC50 [4] | EC50 [5] | EC50 [6] | selectivity ratio [7] | EC50 [8] | selectivity ratio [9] | EC50 [10] | selectivity ratio [11] | solubility [12] | solubility at 1 h ([12]; water)
1 | Cc1cc(=O)oc2c3c(ccc12)OC(C)(C)[C@H](OC(=O)[C@@]12CC[C@@](C)(C(=O)O1)C2(C)C)[C@@H]3OC(=O)[C@@]12CC[C@@](C)(C(=O)O1)C2(C)C | 5.9 nM | 6660 | – | – | – | – | – | – | – | – | – | – | –
2 | CCc1cc(=O)c2ccc3c(c2o1)[C@@H](OC(=O)[C@@]12CC[C@@](C)(C(=O)O1)C2(C)C)[C@@H](OC(=O)[C@@]12CC[C@@](C)(C(=O)O1)C2(C)C)C(C)(C)O3 | – | – | 94 | 6600 nM | 70 nM | 110 nM | 60 | 70 nM | 94 | 110 nM | 60 | < 0.9 µg/mL | –
3 | CNc1c(C)oc2c3c(ccc2c1=O)OC(C)(C)[C@H](OC(=O)[C@@]12CC[C@@](C)(C(=O)O1)C2(C)C)[C@@H]3OC(=O)[C@@]12CC[C@@](C)(C(=O)O1)C2(C)C | – | – | > 200 | > 60000 nM | 300 nM | 450 nM | > 130 | – | – | – | – | – | –
4 | Cc1oc2c3c(ccc2c(=O)c1Br)OC(C)(C)[C@H](OC(=O)[C@@]12CC[C@@](C)(C(=O)O1)C2(C)C)[C@@H]3OC(=O)[C@@]12CC[C@@](C)(C(=O)O1)C2(C)C | – | – | 14 | 7700 nM | 550 nM | 570 nM | 14 | – | – | – | – | – | –
5 | Cc1cc(=O)c2c(C)cc3c(c2o1)[C@@H](OC(=O)[C@@]12CC[C@@](C)(C(=O)O1)C2(C)C)[C@@H](OC(=O)[C@@]12CC[C@@](C)(C(=O)O1)C2(C)C)C(C)(C)O3 | – | – | 420 | 15000 nM | 36 nM | 49 nM | 310 | – | – | – | – | – | 5.2 µg/mL (≈ 7.99 µM)
6 | Cc1oc2c3c(cc(C)c2c(=O)c1Br)OC(C)(C)[C@H](OC(=O)[C@@]12CC[C@@](C)(C(=O)O1)C2(C)C)[C@@H]3OC(=O)[C@@]12CC[C@@](C)(C(=O)O1)C2(C)C | – | – | > 24 | > 14000 nM | 590 nM | 910 nM | > 15 | – | – | – | – | – | –
7 | Cc1oc2c3c(c(Br)c(C)c2c(=O)c1Br)OC(C)(C)[C@H](OC(=O)[C@@]12CC[C@@](C)(C(=O)O1)C2(C)C)[C@@H]3OC(=O)[C@@]12CC[C@@](C)(C(=O)O1)C2(C)C | – | – | > 1.2 | > 12000 nM | 10000 nM | > 12000 nM | – | – | – | – | – | – | –
8 | Cc1cc(=O)c2c(CBr)cc3c(c2o1)[C@@H](OC(=O)[C@@]12CC[C@@](C)(C(=O)O1)C2(C)C)[C@@H](OC(=O)[C@@]12CC[C@@](C)(C(=O)O1)C2(C)C)C(C)(C)O3 | – | – | 11 | 8900 nM | 810 nM | 1200 nM | 7.4 | – | – | – | – | – | –
9 | CCc1cc(=O)c2c(C)cc3c(c2o1)[C@@H](OC(=O)[C@@]12CC[C@@](C)(C(=O)O1)C2(C)C)[C@@H](OC(=O)[C@@]12CC[C@@](C)(C(=O)O1)C2(C)C)C(C)(C)O3 | – | – | 110 | 11000 nM | 100 nM | 54 nM | 200 | – | – | – | – | – | –
10 | CCc1cc(=O)c2c(CC)cc3c(c2o1)[C@@H](OC(=O)[C@@]12CC[C@@](C)(C(=O)O1)C2(C)C)[C@@H](OC(=O)[C@@]12CC[C@@](C)(C(=O)O1)C2(C)C)C(C)(C)O3 | – | – | > 120 | > 30000 nM | 250 nM | 340 nM | – | – | – | – | – | – | –
11 | CC1(C)Oc2ccc3c(=O)cc(CBr)oc3c2[C@@H](OC(=O)[C@@]23CC[C@@](C)(C(=O)O2)C3(C)C)[C@H]1OC(=O)[C@@]12CC[C@@](C)(C(=O)O1)C2(C)C | – | – | 3 | 1700 nM | 550 nM | 560 nM | 3 | – | – | – | – | – | –
12 | CC(Br)c1cc(=O)c2ccc3c(c2o1)[C@@H](OC(=O)[C@@]12CC[C@@](C)(C(=O)O1)C2(C)C)[C@@H](OC(=O)[C@@]12CC[C@@](C)(C(=O)O1)C2(C)C)C(C)(C)O3 (stereo partly drawn) | – | – | – | 3500 nM | – | – | – | – | – | – | – | – | –
13 | CC(Br)(Br)c1cc(=O)c2ccc3c(c2o1)[C@@H](OC(=O)[C@@]12CC[C@@](C)(C(=O)O1)C2(C)C)[C@@H](OC(=O)[C@@]12CC[C@@](C)(C(=O)O1)C2(C)C)C(C)(C)O3 | – | – | 1.8 | 1800 nM | 1000 nM | 450 nM | 4 | – | – | – | – | – | –
14 | CC1(C)Oc2ccc3c(=O)cc(CC#N)oc3c2[C@@H](OC(=O)[C@@]23CC[C@@](C)(C(=O)O2)C3(C)C)[C@H]1OC(=O)[C@@]12CC[C@@](C)(C(=O)O1)C2(C)C | – | – | 9.4 | 17000 nM | 1800 nM | 1400 nM | 12 | – | – | – | – | – | –
15 | Cc1c(C#N)oc2c3c(ccc2c1=O)OC(C)(C)[C@H](OC(=O)[C@@]12CC[C@@](C)(C(=O)O1)C2(C)C)[C@@H]3OC(=O)[C@@]12CC[C@@](C)(C(=O)O1)C2(C)C | – | – | 290 | 40000 nM | 140 nM | 1900 nM | 21 | – | – | – | – | – | –
16 | CNCc1cc(=O)c2ccc3c(c2o1)[C@@H](OC(=O)[C@@]12CC[C@@](C)(C(=O)O1)C2(C)C)[C@@H](OC(=O)[C@@]12CC[C@@](C)(C(=O)O1)C2(C)C)C(C)(C)O3 | – | – | > 100 | > 30000 nM | 290 nM | 690 nM | > 43 | – | – | – | – | – | –
17 | CCc1oc2c3c(ccc2c(=O)c1Br)OC(C)(C)[C@H](OC(=O)[C@@]12CC[C@@](C)(C(=O)O1)C2(C)C)[C@@H]3OC(=O)[C@@]12CC[C@@](C)(C(=O)O1)C2(C)C | – | – | > 24 | > 27000 nM | 1100 nM | 990 nM | > 28 | – | – | – | – | – | –
18 | Cc1oc2c3c(ccc2c(=O)c1I)OC(C)(C)[C@H](OC(=O)[C@@]12CC[C@@](C)(C(=O)O1)C2(C)C)[C@@H]3OC(=O)[C@@]12CC[C@@](C)(C(=O)O1)C2(C)C | – | – | 18 | 13000 nM | 730 nM | 1600 nM | 8 | – | – | – | – | – | –
19 | CCc1oc2c3c(ccc2c(=O)c1C#N)OC(C)(C)[C@H](OC(=O)[C@@]12CC[C@@](C)(C(=O)O1)C2(C)C)[C@@H]3OC(=O)[C@@]12CC[C@@](C)(C(=O)O1)C2(C)C | – | – | > 54 | > 30000 nM | 550 nM | 790 nM | > 37 | – | – | – | – | – | –
20 | Cc1oc2c3c(ccc2c(=O)c1N)OC(C)(C)[C@H](OC(=O)[C@@]12CC[C@@](C)(C(=O)O1)C2(C)C)[C@@H]3OC(=O)[C@@]12CC[C@@](C)(C(=O)O1)C2(C)C | – | – | 130 | 32000 nM | 250 nM | 470 nM | 68 | – | – | – | – | – | –
21 | CCc1oc2c3c(ccc2c(=O)c1N)OC(C)(C)[C@H](OC(=O)[C@@]12CC[C@@](C)(C(=O)O1)C2(C)C)[C@@H]3OC(=O)[C@@]12CC[C@@](C)(C(=O)O1)C2(C)C | – | – | 190 | 23000 nM | 120 nM | 310 nM | 74 | – | – | – | – | 10.3 µg/mL (≈ 15.5 µM) | –
22 | CCc1oc2c3c(ccc2c(=O)c1NC)OC(C)(C)[C@H](OC(=O)[C@@]12CC[C@@](C)(C(=O)O1)C2(C)C)[C@@H]3OC(=O)[C@@]12CC[C@@](C)(C(=O)O1)C2(C)C | – | – | 73 | 32000 nM | 440 nM | 1100 nM | 29 | – | – | – | – | – | –
23 | CC1(C)Oc2ccc3c(=O)cc(CN4CCOCC4)oc3c2[C@@H](OC(=O)[C@@]23CC[C@@](C)(C(=O)O2)C3(C)C)[C@H]1OC(=O)[C@@]12CC[C@@](C)(C(=O)O1)C2(C)C | – | – | > 14 | > 28000 nM | – | – | > 6.3 | – | – | – | – | – | –
24 | CN(C)CCCN1CCN(Cc2cc(=O)c3ccc4c(c3o2)[C@@H](OC(=O)[C@@]23CC[C@@](C)(C(=O)O2)C3(C)C)[C@@H](OC(=O)[C@@]23CC[C@@](C)(C(=O)O2)C3(C)C)C(C)(C)O4)CC1 | – | – | – | 17000 nM | – | – | – | – | – | – | – | – | –
25 | CC1(C)Oc2ccc3c(=O)cc(CNCc4ccncc4)oc3c2[C@@H](OC(=O)[C@@]23CC[C@@](C)(C(=O)O2)C3(C)C)[C@H]1OC(=O)[C@@]12CC[C@@](C)(C(=O)O1)C2(C)C | – | – | > 1.3 | > 27000 nM | 21000 nM | – | > 1.3 | – | – | – | – | – | –
26 | Cc1cc(=O)c2ccc3c(c2o1)[C@@H](OC(=O)[C@@]12CC[C@@](C)(C(=O)O1)C2(C)C)[C@@H](OC(=O)[C@@]12CC[C@@](C)(C(=O)O1)C2(C)C)C(C)(C)O3 | – | – | 110 | 11000 nM | 100 nM | 190 nM | 58 | – | – | – | – | – | –
27 | CC1(C)Oc2ccc3ccc(=O)oc3c2[C@@H](OC(=O)C23CCC(C)(C(=O)O2)C3(C)C)[C@H]1OC(=O)C12CCC(C)(C(=O)O1)C2(C)C (stereo partly drawn) | 49 nM | 328 | – | – | – | – | – | – | – | – | – | – | –
